ChEMBL document CHEMBL1134640, “A novel series of highly potent benzimidazole-based microsomal triglyceride transfer protein inhibitors” (J Med Chem, 2001)
Each block holds one compound with its values, some of them ahead of it.

Key:
Mesocricetus auratus [1] = experiment: 50% lowering of plasma TC in standard-diet-fed golden Syrian hamsters 16h postdosing. 15 mg/kg required for
[2] = target: T1, Microsomal triglyceride transfer protein large subunit (Homo sapiens, UniProt P55157); experiment: In vitro inhibition of human Microsomal Triglyceride Transfer Protein, (triglyceride transfer assay)
T1 sequence (P55157 whole entry): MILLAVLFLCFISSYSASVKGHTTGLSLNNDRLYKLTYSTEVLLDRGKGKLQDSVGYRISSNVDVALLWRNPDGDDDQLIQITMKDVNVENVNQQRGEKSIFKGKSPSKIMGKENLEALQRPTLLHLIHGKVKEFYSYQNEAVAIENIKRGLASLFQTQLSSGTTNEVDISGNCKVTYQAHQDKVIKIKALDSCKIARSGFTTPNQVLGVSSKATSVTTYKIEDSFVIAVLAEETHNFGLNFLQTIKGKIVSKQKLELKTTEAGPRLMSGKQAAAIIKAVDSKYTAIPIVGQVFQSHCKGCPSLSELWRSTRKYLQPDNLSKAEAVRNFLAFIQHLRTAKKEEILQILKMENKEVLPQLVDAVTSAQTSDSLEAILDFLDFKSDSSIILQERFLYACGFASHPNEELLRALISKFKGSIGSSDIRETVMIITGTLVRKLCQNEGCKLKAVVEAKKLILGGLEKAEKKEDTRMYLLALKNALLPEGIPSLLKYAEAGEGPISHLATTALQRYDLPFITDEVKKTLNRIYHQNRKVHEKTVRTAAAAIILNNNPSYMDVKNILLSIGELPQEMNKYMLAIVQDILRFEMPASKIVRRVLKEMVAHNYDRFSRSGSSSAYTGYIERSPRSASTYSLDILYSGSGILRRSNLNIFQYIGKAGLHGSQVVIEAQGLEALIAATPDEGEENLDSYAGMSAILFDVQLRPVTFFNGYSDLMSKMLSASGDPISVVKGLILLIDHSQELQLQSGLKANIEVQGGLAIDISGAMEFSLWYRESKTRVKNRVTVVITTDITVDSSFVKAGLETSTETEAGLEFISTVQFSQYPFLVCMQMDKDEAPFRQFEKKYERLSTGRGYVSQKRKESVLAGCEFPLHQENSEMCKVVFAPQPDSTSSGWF

[3] = PlasmaTC lowering was determined in standard-diet-fed cynomolgus monkeys after 16h of postdosing at 1.25 mg/kg; assay type: functional, Cercopithecidae
Summary of the method: (§1)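 Cynomolgus monkeys on standard diet received oral dosing once daily for 7 days. Plasma TC was measured 16 h postdosing. Values are percent lowering at a stated dose (mg/kg), or ED50, the dose producing 50% TC lowering.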

[4] = PlasmaTC lowering was determined in standard-diet-fed cynomolgus monkeys after 16h of postdosing at 5 mg/kg; assay type: functional, Cercopithecidae
Summary of the method: as §1

[5] = Dose required for 50% lowering of plasma TC in standard-diet-fed cynomolgus monkeys; assay type: functional; settings: Cercopithecidae
Summary of the method: as §1

[6] = PlasmaTC lowering was determined in standard-diet-fed cynomolgus monkeys after 16h of postdosing at 2.5 mg/kg; assay type: functional, Cercopithecidae
Summary of the method: as §1

[7] = target: T1, Microsomal triglyceride transfer protein large subunit; experiment: (§2) In vitro inhibition of human microsomal triglyceride transfer protein in HepG2 cells using apoB secretion assay; assay type: functional, cell-based
[8] = Dose required for 50% lowering of plasma TC in standard-diet-fed golden Syrian hamsters 16h postdosing; assay type: functional
Summary of the method: (§3)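 Golden Syrian hamsters on standard diet were dosed orally once daily for 3 days. Plasma total cholesterol was measured 16 h after dosing. Values are percent TC lowering at a given dose (mg/kg), or ED50, the dose giving 50% plasma TC lowering.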

[9] = PlasmaTC lowering was determined in standard-diet-fed cynomolgus monkeys after 16h of postdosing at 10 mg/kg; assay type: functional, Cercopithecidae
Summary of the method: as §1

[10] = target: T1, Microsomal triglyceride transfer protein large subunit; experiment: In vitro inhibition of human microsomal triglyceride transfer protein using triglyceride transfer assay
[11] = TC lowering at dose was measured as % lowering of plasma TC in standard-diet-fed cynomolgus monkeys 16h postdosing.; assay type: functional, Cercopithecidae
Summary of the method: as §1

Mesocricetus auratus [12] = experiment: TC lowering at 8 mg/kg was measured as % lowering of plasma TC in standard-diet-fed golden Syrian hamsters 16h postdosing.
[13] = target: T1, Microsomal triglyceride transfer protein large subunit; experiment: as §2; assay type: cell-based
Mesocricetus auratus [14] = experiment: PlasmaTC lowering was determined in standard-diet-fed after 16h of postdosing of at 15 mg/kg in golden Syrian hamsters
[15] = PlasmaTC lowering was determined in standard-diet-fed cynomolgus monkeys after 16h of postdosing of at 2.5 mg/kg; assay type: functional, Cercopithecidae
Summary of the method: as §1

[16] = ED50 represents dose required for 50% lowering of plasma TC in standard-diet-fed golden Syrian hamsters 16h postdosing.; settings: Mesocricetus auratus
[17] = target: T1, Microsomal triglyceride transfer protein large subunit; experiment: In vitro inhibition of human Microsomal Triglyceride Transfer Protein (triglyceride transfer assay)
[18] = PlasmaTC lowering was determined in standard-diet-fed cynomolgus monkeys after 16h of postdosing of at 5 mg/kg; assay type: functional, Cercopithecidae
Summary of the method: as §1

[19] = PlasmaTC lowering was determined in standard-diet-fed cynomolgus monkeys after 16h of postdosing of at 0.3 mg/kg; assay type: functional, Cercopithecidae
Summary of the method: as §1

[20] = Dose required for 50% lowering of plasma TC in standard-diet-fed golden Syrian hamsters 16h postdosing.; assay type: functional
Summary of the method: as §3

[21] = PlasmaTC lowering was determined in standard-diet-fed cynomolgus monkeys after 16h of postdosing of at 1 mg/kg; assay type: functional, Cercopithecidae
Summary of the method: as §1

[22] = PlasmaTC lowering was determined in standard-diet-fed cynomolgus monkeys after 16h of postdosing of at 0.1 mg/kg; assay type: functional, Cercopithecidae
Summary of the method: as §1

[23] = PlasmaTC lowering was determined in standard-diet-fed cynomolgus monkeys after 16h of postdosing of at 1.25 mg/kg; assay type: functional, Cercopithecidae
Summary of the method: as §1

[24] = Dose required for 50% lowering of plasma TC in standard-diet-fed cynomolgus monkeys 16h postdosing.; assay type: functional; settings: Cercopithecidae
Summary of the method: as §1

SMILES: O=C(NC1CCN(CCCCC2(C(=O)NCC(F)(F)F)c3ccccc3-c3ccccc32)CC1)c1ccccc1-c1ccc(C(F)(F)F)cc1 [LOMITAPIDE]
TC lowering [3]: -35% | TC lowering [4]: -74% | ED50 [5]: 2 mg/kg | TC lowering [6]: -65% | IC50 [7]: 0.8 nM | ED50 [8]: 2.3 mg/kg | TC lowering [9]: -88% | IC50 [10]: 8 nM

SMILES: O=C(Nc1cccc2c1ncn2CCCC1(C(=O)NCC(F)(F)F)c2ccccc2-c2ccccc21)c1ccccc1-c1ccc(C(F)(F)F)cc1
IC50 [2]: 10 nM | TC lowering (Mesocricetus auratus [14]): -11%

SMILES: Cc1ccc2c(nc(C)n2CCCCC2(C(=O)NCC(F)(F)F)c3ccccc3-c3ccccc32)c1NC(=O)c1ccccc1-c1ccc(C(F)(F)F)cc1
IC50 [2]: 1 nM | TC lowering [19]: -43% | ED50 [20]: 0.28 mg/kg | TC lowering [21]: -76% | TC lowering [22]: -28% | TC lowering [23]: -83% | ED50 [24]: 0.38 mg/kg | IC50 [13]: 0.03 nM

Second part, led by results:

IC50 [2]: 2 nM
SMILES: CCCc1nc2c(NC(=O)c3ccccc3-c3ccc(C(F)(F)F)cc3)cccc2n1CCCCC1(C(=O)NCC(F)(F)F)c2ccccc2-c2ccccc21
TC lowering (Mesocricetus auratus [1]): -44%

IC50 [2]: 4 nM | IC50 [13]: 0.06 nM
SMILES: CC(C)c1nc2c(NC(=O)c3ccccc3-c3ccc(C(F)(F)F)cc3)cccc2n1CCCCC1(C(=O)NCC(F)(F)F)c2ccccc2-c2ccccc21
TC lowering [11]: -39% | TC lowering (Mesocricetus auratus [12]): -60%

IC50 [17]: 5 nM | IC50 [13]: 0.24 nM
SMILES: O=C(Nc1cccc2c1ncn2CCCCC1(C(=O)NCC(F)(F)F)c2ccccc2-c2ccccc21)c1ccccc1-c1ccc(C(F)(F)F)cc1
TC lowering [15]: -19% | ED50 [16]: 12 mg/kg | TC lowering [18]: -52%

IC50 [2]: 1 nM | IC50 [13]: 0.15 nM
SMILES: Cc1nc2c(NC(=O)c3ccccc3-c3ccc(C(F)(F)F)cc3)cccc2n1CCCCC1(C(=O)NCC(F)(F)F)c2ccccc2-c2ccccc21
ED50 [20]: 2.5 mg/kg | TC lowering [23]: -51% | TC lowering [18]: -80%

IC50 [2]: 1 nM | IC50 [13]: 0.02 nM
SMILES: Cc1ccc2c(ncn2CCCCC2(C(=O)NCC(F)(F)F)c3ccccc3-c3ccccc32)c1NC(=O)c1ccccc1-c1ccc(C(F)(F)F)cc1
TC lowering [15]: -68% | ED50 [20]: 3.8 mg/kg
